Screening data deposited in PubChem BioAssay by several laboratories.
The list is not random: actives were taken first. Their share in the collection is about 12%.
PKD1 kinase inh = inhibitors of human PKD1 kinase; Q15139; inhibition, % (test concentration not listed); 200,000 tested, 0.056% active; PKD1 kinase fluorescence polarization assay
Arbovirus anti = antivirals against arbovirus infection | inhibition, % at 10 µM | 200,000 tested, 0.37% active | arbovirus infection cell-based antiviral screen; in the data active = inhibition above about 30%
Wee1 degr inh = human Wee1 degradation inhibition, primary screen | P30291 | HeLa Luc-Wee1K328M stability, luciferase luminescence; 100% = proteasome inhibitor MG132 effect | reporter increase, % at 5 µM | 220,000 tested, 1.2% active | AID 1321;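 active = activation above the mean of all tested compounds plus 3 SD, set per screening run, cut at about 8.8% in these data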;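 also: cells exposed to compound for 20 h before luminescence read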
Target sequence (P30291 whole entry K328M): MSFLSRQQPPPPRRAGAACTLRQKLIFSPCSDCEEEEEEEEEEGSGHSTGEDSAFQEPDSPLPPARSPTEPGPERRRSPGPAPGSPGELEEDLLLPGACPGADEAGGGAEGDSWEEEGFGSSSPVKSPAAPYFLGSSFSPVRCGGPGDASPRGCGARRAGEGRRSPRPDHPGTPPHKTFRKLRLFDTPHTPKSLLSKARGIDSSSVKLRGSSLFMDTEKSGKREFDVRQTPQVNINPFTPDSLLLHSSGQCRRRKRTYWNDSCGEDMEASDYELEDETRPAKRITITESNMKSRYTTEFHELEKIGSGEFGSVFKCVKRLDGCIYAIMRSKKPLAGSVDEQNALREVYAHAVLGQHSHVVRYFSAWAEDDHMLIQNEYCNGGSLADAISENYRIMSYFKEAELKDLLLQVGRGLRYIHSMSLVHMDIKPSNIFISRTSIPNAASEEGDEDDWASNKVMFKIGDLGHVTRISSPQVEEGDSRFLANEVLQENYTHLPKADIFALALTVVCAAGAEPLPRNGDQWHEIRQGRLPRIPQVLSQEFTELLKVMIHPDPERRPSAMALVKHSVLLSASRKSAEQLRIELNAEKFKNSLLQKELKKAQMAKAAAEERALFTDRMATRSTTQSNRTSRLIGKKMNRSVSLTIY
CHOP inh = CHOP inhibition in unfolded protein response; CHO-K1 CHOP-promoter luciferase, tunicamycin-induced, 15-18 h; AID 2732; inhibition, % at 10 µM; 220,000 tested, 3.8% active;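 active = compounds that reduced the stress-induced luciferase reporter signal by more than about 70% of percent inhibition, limit read from the data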
Rad51 HR inh = blocks human Rad51 in homologous recombination | hRad51 DNA strand exchange, fluorescence dequenching | 200,000 tested, 0.085% active | inhibition, % at 10 µM | Q06609;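 active = inhibition above 40% at the single screening dose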
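Read-out basis: percent inhibition relative to plate controls and blanks / Assay system: human Rad51 nucleoprotein filaments preassembled on unlabelled ssDNA / Timing: filaments 15 min 37 °C, then compound 30 min / Control set: per-plate controls and blanks / Technique: fluorescence dequenching at 485/520 nm / Compound: 10 µM final, single point / Also added: Fluorescein- and BHQ1-tagged 47-mer duplex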
Lmaj promast = Leishmania major promastigote growth inhibition; Leishmania major promastigotes, resazurin fluorescence viability; inhibition, % at 10 µM; 200,000 tested, 9% active; AID 1063;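 also: promastigotes grown with compound for 44 hours at 28 °C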
FP interf 140K = interferes with fluorescence polarization in PKD inhibitor counter-screen; shares compounds with PKD1 kinase inh; PKD1 FP assay interference counter-screen; inhibition, % at 10 µM; 85 tested, under 10 active; call rule not given here
L major 1uM = inhibitors of Leishmania major promastigote growth, repeat at 1 uM | shares compounds with Lmaj promast | L. major promastigote growth, resazurin fluorescence, 48 h | inhibition, % at 1 µM | 1,100 tested, 13% active | AID 1258;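 active = inhibition above about 50% in both repeat tests, limit read from the data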
Each line names hits and unclear results; the compound was inactive in the other large screens (follow-up assays come after a bar, where shown). Rule as the data show it, unless noted: active = inhibition above about 50%; inactive = the rest.

Oc1ccc(Br)cc1CN1CCN(c2ccccc2)CC1	none
CCCN(CCC)C1Cc2cc(OC)c(OC)cc2C1	none (no result: PKD1 kinase inh, Arbovirus anti, Wee1 degr inh, Lmaj promast)
CC(C)CN(CC(C)C)C(=O)C1C2c3ccccc3C(c3ccccc32)C1C(=O)O (centres undefined)	none
Cc1ccc(C2=NC(C)(C)N3C2C3c2ccc([N+](=O)[O-])cc2)cc1 (centres undefined)	CHOP inh 70.3, Lmaj promast 57.5 | L major 1uM inactive
COc1cccc(C(=O)C2CCCN(Cc3ccccn3)C2)c1 (centres undefined)	none (no result: Rad51 HR inh)
Cc1ccc(-n2c(O)c(/C=N/Nc3ccccc3)c(=O)[nH]c2=O)cc1C	none (no result: PKD1 kinase inh, Arbovirus anti, Lmaj promast)
c1ccc2c(c1)Sc1ccccc1N2CC1CN2CCC1CC2 (centres undefined)	none (no result: PKD1 kinase inh, Arbovirus anti, Lmaj promast)
CN=C(SCc1ccccc1)c1c(O)n(C)c(=O)n(C)c1=O	Wee1 degr inh 9.3 (no result: Arbovirus anti, CHOP inh)
COc1ccc(-c2cc(-c3ccccc3)[n+](C)c(-c3ccccc3)c2)cc1	Lmaj promast 100.1 | L major 1uM inactive
C[C@@H]1O[C@H](C[N+](C)(C)C)CS1	none (no result: PKD1 kinase inh, Arbovirus anti, Wee1 degr inh, Rad51 HR inh, Lmaj promast)
O=C1/C(=C\c2ccc(Cl)cc2Cl)N2CCC1CC2	none (no result: PKD1 kinase inh, Arbovirus anti, Rad51 HR inh, Lmaj promast)
CC(C)(C)c1ccc(C(=O)C2CCCN(C3CCC3)C2)cc1 (centres undefined)	Lmaj promast 93.1 | L major 1uM 80.4
CC(C)(CN)CC(=O)O	none (no result: PKD1 kinase inh, Arbovirus anti, Lmaj promast)
O=C1C=C2C=C[C@H]3C[C@]2(O1)[C@@H]1CCCCN13	Lmaj promast 50.6 | L major 1uM inactive
Cn1c(O)c(C(=O)c2ccccc2)c(=O)n(C)c1=O	none
C/C(=N\Nc1ccccc1)c1c(O)n(C)c(=O)n(C)c1=O	Lmaj promast 75.5
COc1ccc(CCN(C)Cc2ccc(F)cc2F)cc1OC	Arbovirus anti 70.6
CN1CCN(c2cccc3c2C(=O)c2ccccc2C3=O)CC1	PKD1 kinase inh 100.6 | FP interf 140K inactive
O=C(O)C1C2CCC(O2)C1C(=O)Nc1ccc(Cl)cc1 (centres undefined)	none
CCN(CC)c1ccc(CN(C)CCc2ccc(OC)c(OC)c2)cc1	Lmaj promast 62.7
Cc1ccsc1C(=O)C1CCCN(Cc2cc(C(C)C)n[nH]2)C1 (centres undefined)	none
Cc1sc(-n2c(C)cc(C=C3C(=O)NC(=O)NC3=O)c2C)c(C#N)c1C	CHOP inh 80.2
O=C(C(=O)N1CCOCC1)c1cn(Cc2c(F)cccc2Cl)c2ccccc12	none (no result: Rad51 HR inh)
C=CCn1c(O)c(C(C)=NC(C)c2ccccc2)c(=O)[nH]c1=O (centres undefined)	none (no result: PKD1 kinase inh, Arbovirus anti, Rad51 HR inh, Lmaj promast)
O=C(NC[P+](=O)O)OCc1ccccc1	none
COc1c(C)cc(C(=O)C2CCCN(Cc3ccccn3)C2)cc1C (centres undefined)	Lmaj promast 99.9
COc1ccc(C(=O)C2CCCN(Cc3cccc(C)n3)C2)c(OC)c1 (centres undefined)	none (no result: PKD1 kinase inh, Arbovirus anti, Rad51 HR inh, Lmaj promast)
CC(=O)N(C1=NCCCS1)c1ccccc1Cl	Lmaj promast 69.2
CCOc1ccc(Cl)cc1CNCCc1ccc(F)cc1	Lmaj promast 64.6
Oc1cccc(/C=N/NP(=S)(c2ccccc2)c2ccccc2)c1	Lmaj promast 83.1
CSc1ccc(CN2CCN(Cc3ccccc3Cl)CC2)cc1	Lmaj promast 82.3
c1cncc(C2CCCCN2)c1 (centres undefined)	none (no result: PKD1 kinase inh, Arbovirus anti, Lmaj promast)
COc1ccc(N/N=C/c2c(O)n(-c3ccc(C)c(C)c3)c(=O)[nH]c2=O)cc1	Lmaj promast 87.7
COc1cc(Br)cc(CN2CCN(C)CC2)c1O	Lmaj promast 76.1
CCCCCCCSc1cc(OC)c(CCN(C)C)cc1OC	Lmaj promast 100.4
CC(C)CNC(=O)c1c(N)n(Cc2ccco2)c2nc3ccccc3nc12	none
CN1C(=O)C(Cc2ccc3c(c2)OCO3)C(=O)N(C)C1=O	none
CCOc1ccc(N=C2SCCCN2C)cc1	none
C=C1C(=O)O[C@H]2[C@H]1[C@H](OC(=O)CC(=O)O[C@@H]1C[C@@H](C)[C@@H]3C=CC(=O)[C@@]3(C)[C@H]3OC(=O)C(=C)[C@H]13)C[C@@H](C)[C@H]1C=CC(=O)[C@]12C	none (no result: PKD1 kinase inh, Arbovirus anti, Wee1 degr inh, Lmaj promast)
Nc1c2c(nc3sc4c(c13)CCCC4)CCCCC2	Lmaj promast 77.0
COc1c(C)cc(C(=O)C2CCCN(Cc3cnc(C)s3)C2)cc1C (centres undefined)	Lmaj promast 70.2
CC(C)C(=O)NC(Oc1ccccc1Cl)C(Cl)(Cl)Cl (centres undefined)	none
COc1cc2c(cc1/C=C/[N+](=O)[O-])OCO2	Wee1 degr inh 10.7, CHOP inh 93.2, Lmaj promast 100.1
CN1CCN(CCOC2c3ccccc3CSc3ccc(Cl)cc32)CC1 (centres undefined)	Lmaj promast 99.1
NC(=O)c1cn(C2OC(CO)C(O)C2O)c2ncnc(N)c12 (centres undefined)	PKD1 kinase inh 94.5, CHOP inh 105.3, Lmaj promast 99.1 | FP interf 140K inactive | L major 1uM 97.3
C[n+]1c(-c2ccccc2)cc(CCCCc2cc(-c3ccccc3)[n+](C)c(-c3ccccc3)c2)cc1-c1ccccc1	Lmaj promast 100.4 | L major 1uM 95.5
COc1ccc(Cl)cc1C(=O)C1CCCN(Cc2cnc(C)s2)C1 (centres undefined)	Lmaj promast 78.2
COc1ccc(C(=O)C2CCCN(Cc3ccc(C)s3)C2)c(OC)c1 (centres undefined)	Lmaj promast 80.5 | L major 1uM inactive
COC(=O)c1ccccc1-n1c(C)nc2ccccc2c1=O	none
CCCCCSc1cc(OC)c(CCN)cc1OC	Lmaj promast 91.7
CC1(C(=O)O)C2CCC(O2)C1(C)C(=O)O (centres undefined)	none (no result: PKD1 kinase inh, Arbovirus anti, Wee1 degr inh, Rad51 HR inh, Lmaj promast)
O=[N+]([O-])c1ccc(C2[C@H]3C(c4ccccc4)=NC4(CCCC4)N23)cc1 (some centres undefined)	none
Clc1ccc(-c2nc3ccc(Cl)cn3c2CN2CCOCC2)cc1	Lmaj promast 52.7
Cc1ccc(-n2c(C)cc(/C=C3/C(=O)NC(=O)N(C)C3=O)c2C)cc1	none
CN(C)CCN=Cc1c(O)n(CCC2=CCCCC2)c(=O)[nH]c1=O	none
CN1C[C@H](CNC(=O)OCc2ccccc2)C[C@@H]2c3cccc4c3c(cn4C)C[C@H]21	Lmaj promast 69.2 | L major 1uM inactive
O=C1/C(=C/c2cccc([N+](=O)[O-])c2)N2CCC1CC2	none
CNc1cc(Cl)c2nonc2c1[N+](=O)[O-]	CHOP inh 106.9, Lmaj promast 74.5
